The values below come from publication PMC4495880 (Biochemical pharmacology, 2010).

Like-named read-outs stand apart in the source and are kept apart here.

Data set [1] is described as follows: Protease inhibitors blocking BNP inactivation by human kidney membranes. The data set is classed as biochemical. Conditions: for effect on BNP inactivation: human membranes, data not shown; for effect of inhibitor on inactivation of rat BNP1-32 by human kidney membranes: 45 min, N = 8.
Data set [2] can be described thus: Protease inhibitors blocking BNP inactivation by rat kidney membranes. Type of data set: biochemical. Conditions: 40 μg rat kidney membranes, 45 min; cGMP bioassay; N = 8.
For data set [3] the following is noted: cited from earlier work.
Data set [4] in a line: Proteolysis bioassay: inactivation of BNP by human kidney membranes. Type of data set: in vitro ADME. As to conditions: 40 μg human kidney membranes, 45 min, 37°C; cGMP bioassay; mean, N = 8. In short, it runs like this:
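Rat BNP_1-32 incubated 45 min at 37°C with 40 μg crude human kidney membranes (diluted to 2 mg/ml in 50 mM Tris-HCl pH 7.5, 20% glycerol, 50 mM NaF). Stopped with 0.5 N perchloric acid, boiled 10 min, neutralised. Residual activity was read as cGMP (RIA) in serum-starved HEK293 cells expressing rat (1 min) or human (3 min) GC-A, with 1 mM IBMX. Remaining peptide was fitted to an untreated-peptide standard curve and expressed as % of peptide-only. Mean ± SEM, N = 8.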

A short description of data set [5]: Proteolysis bioassay: inactivation of BNP by rat kidney membranes. The data set is classed as in vitro ADME. Conditions: 40 μg rat kidney membranes, 45 min, 37°C; cGMP bioassay; mean, N = 4. In short, it runs like this:
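Human BNP_1-32 exposed to 40 μg crude rat kidney membranes (Tris-HCl pH 7.5/glycerol/NaF buffer, 2 mg/ml) for 45 min at 37°C. Perchloric acid stop, 10 min boil, NaOH neutralisation. Aliquot in DMEM, 25 mM HEPES pH 7.4, 1 mM IBMX applied to HEK293 cells stably expressing GC-A (rat receptor 1 min, human 3 min). cGMP by radioimmunoassay; peptide left derived from standard curve, % of starting peptide-only value. Mean ± SEM, N = 4.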

For data set [6], the system named is recombinant human meprin A and NEP. The data set is classed as in vitro ADME.
[7] abbreviates: 40 μg human kidney membranes, 37°C, cGMP bioassay.

In the case of `O=S(=O)(F)Cc1ccccc1` [PMSF], in data set [1], the “effect on BNP inactivation” value is given as “neither had an effect”. Take `CC(=O)N[C@@H](CC(C)C)C(=O)N[C@@H](CC(C)C)C(=O)N[C@H](C=O)CCCNC(=N)N` [leupeptin]: the “effect of inhibitor on inactivation of rat BNP1-32 by rat kidney membranes” value in data set [2] is “had no effect”. Also, the “effect of inhibitor on inactivation of human BNP1-32 by human kidney membranes” value in data set [1] (40 μg human kidney membranes, 20 min, 37°C, cGMP bioassay) was “completely blocked activity losses”. Moreover, the “effect of inhibitor on inactivation of rat BNP1-32 by human kidney membranes” value in data set [1] (setting [7]) is “blocked a portion of the activity loss”. `CC(C)C[C@H](NP(=O)(O)O[C@@H]1O[C@@H](C)[C@H](O)[C@@H](O)[C@H]1O)C(=O)N[C@@H](Cc1c[nH]c2ccccc12)C(=O)O` [phosphoramidon]: the “effect of inhibitor on inactivation of rat BNP1-32 by human kidney membranes” value in data set [1] (setting [7]) is given as “blocked a portion of the activity loss”. Atrial natriuretic peptide [ANP]: the half-life in data set [3] is reported as ~ 2 min. “CNP: natriuretic peptide, best substrate for NEP”: in data set [3] (in vivo), the half-life is recorded as ~ 2 min. In the case of “Rat B-type natriuretic peptide 1–32 (SQDSAFRIQERLRNSKMAHSSSCFGQKIDRIG; Brain natriuretic peptide 45; UniProt P13205 77-108, looked up, fragment) [rat BNP1-32]”, the bioactivity lost entry in data set [4] was “More than 75%”. As for aprotinin, in data set [1], the “effect on BNP inactivation” value is “neither had an effect”.

In data set [5], “human B-type natriuretic peptide [human BNP1-32]” displayed an initial bioactivity lost of 48%. Further, the half-life in data set [3] was ~ 20 min. Moreover, in data set [6], the “additional loss of activity on longer incubation with purified enzymes” value is reported as “did not result in any additional loss” and the “additional loss of activity on sequential addition of the enzymes” value is reported as “did not result in any additional loss”.
